Source: paper PMC2943143 (Biochemical pharmacology, 2010)
Several values for one entry are separate records, joined by “and”; a condition that tells them apart may be missing. Equal values may be shown once. Entries after “also recorded” stand apart in the source; their conditions may differ.

Legend:
[1] = biological target: human pol λ (full-length, residues 1–575) (Homo sapiens, UniProt Q9UGP5); experiment: Pol assay, full-length human pol λ; format: biochemical; conditions: 100 and 1,000 nM PGG, Fig. 1C
Sequence of human pol λ (full-length, residues 1–575) (Q9UGP5 whole entry, the tested form may be a part): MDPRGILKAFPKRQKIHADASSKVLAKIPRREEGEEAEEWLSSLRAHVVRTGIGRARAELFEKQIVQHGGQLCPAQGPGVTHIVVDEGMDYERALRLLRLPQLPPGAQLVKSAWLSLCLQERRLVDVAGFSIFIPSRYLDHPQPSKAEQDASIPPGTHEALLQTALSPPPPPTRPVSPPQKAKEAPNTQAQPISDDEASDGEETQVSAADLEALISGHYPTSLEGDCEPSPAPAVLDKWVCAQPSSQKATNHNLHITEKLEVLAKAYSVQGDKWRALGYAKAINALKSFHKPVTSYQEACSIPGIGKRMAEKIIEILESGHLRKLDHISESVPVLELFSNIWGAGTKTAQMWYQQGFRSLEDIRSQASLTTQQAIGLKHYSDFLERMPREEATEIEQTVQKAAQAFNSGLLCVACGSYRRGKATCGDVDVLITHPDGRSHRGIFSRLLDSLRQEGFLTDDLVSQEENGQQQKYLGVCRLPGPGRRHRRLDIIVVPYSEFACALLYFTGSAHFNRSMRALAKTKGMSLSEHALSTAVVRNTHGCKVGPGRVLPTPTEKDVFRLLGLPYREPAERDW
In short: (§1)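 Test compound was dissolved in DMSO and sonicated 30 s. It was preincubated with enzyme (0.05 unit final) in 50 mM Tris-HCl pH 7.5, 1 mM DTT, 50% glycerol and 0.1 mM EDTA at 0 °C for 10 min. This was added to each enzyme's standard reaction mix with poly(dA)/oligo(dT)18 (A/T = 2/1) template-primer and dTTP substrate, then incubated at 37 °C for 60 min. Activity is given as % of inhibitor-free control.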

[2] = test system: human DU145 prostate cancer (PCa) xenografts; conditions: cited from earlier work
[3] = biological target: Angiotensin converting enzyme; conditions: read-out: IC50, Angiotensin converting enzyme; cited from earlier work
[4] = test system: calf thymus double-stranded DNA (dsDNA); experiment: Thermal transition of DNA; format: binding; conditions: 15 μM compound, calf thymus dsDNA 6 μg/ml, pH 7.0
In short: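 Calf thymus dsDNA (6 μg/ml) in 0.1 M sodium phosphate pH 7.0 with 1% DMSO was tested with or without test compound, with ethidium bromide as intercalator control. Samples were equilibrated at 78 °C for 10 min, then raised 1 °C every 2 min. Absorbance was recorded on a spectrophotometer with a thermoelectric cell holder, and compound-only absorbance was subtracted to give Tm.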

[5] = biological target: HIV-1 reverse transcriptase (Human immunodeficiency virus type 1 group M subtype B, UniProt P04585); experiment: HIV-1 reverse transcriptase assay; format: biochemical, Human immunodeficiency virus type-1 (HIV-1); conditions: highest tested concentration 1 μM, supplemental Fig. S1B
In short: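 Recombinant HIV-1 reverse transcriptase used poly(rA)/oligo(dT)18 (A/T = 2/1) template-primer and dTTP substrate. Enzyme (0.05 unit) was preincubated with test compound in sonicated DMSO at 0 °C for 10 min in Tris-HCl pH 7.5/DTT/glycerol/EDTA buffer. Reaction ran at 37 °C for 60 min. Activity is given as % of control.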

calf primase of pol α = experiment: Primase assay; format: biochemical; conditions: highest tested concentration 1 μM, supplemental Fig. S1B
human telomerase = human telomerase (Homo sapiens, UniProt O14746); experiment: Telomerase assay; format: biochemical; conditions: highest tested concentration 1 μM, supplemental Fig. S1B
Beta-secretase = conditions: cited from earlier work
human topoisomerase I = human topoisomerase I (Homo sapiens, UniProt P11387); experiment: DNA topoisomerase I assay; format: biochemical; conditions: highest tested concentration 1 μM, supplemental Fig. S1B
In short: (§2)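 Topoisomerases I and II were purified from human placenta, and DNase I came from bovine pancreas. Each activity was measured in a standard assay following the supplier's specifications.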

[6] = biological target: Klenow fragment of E. coli pol I (Escherichia coli, UniProt P00582); experiment: Pol assay, Klenow fragment of E. coli pol I; format: biochemical; conditions: supplemental Fig. S1A
In short: as §1

T4 polynucleotide kinase = T4 polynucleotide kinase (Enterobacteria phage T4, UniProt P06855); experiment: T4 polynucleotide kinase assay; format: biochemical; conditions: highest tested concentration 1 μM, supplemental Fig. S1B
Sequence of T4 polynucleotide kinase (P06855 whole entry): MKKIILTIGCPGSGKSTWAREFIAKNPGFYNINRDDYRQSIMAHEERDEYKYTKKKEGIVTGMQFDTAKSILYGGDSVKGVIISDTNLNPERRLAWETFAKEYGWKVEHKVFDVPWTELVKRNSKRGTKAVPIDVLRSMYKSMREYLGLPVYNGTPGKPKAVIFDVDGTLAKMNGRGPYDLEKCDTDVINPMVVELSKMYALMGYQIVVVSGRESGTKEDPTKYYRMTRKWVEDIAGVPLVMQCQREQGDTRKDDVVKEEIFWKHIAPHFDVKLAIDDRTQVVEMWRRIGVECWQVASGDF

del-1 pol λ (133–575) = del-1 pol λ (133–575) (Homo sapiens, UniProt Q9UGP5); experiment: Pol assay, del-1 pol λ mutant; format: biochemical; conditions: dose-response, Fig. 4B
Sequence of del-1 pol λ (133–575) (Q9UGP5 133-575): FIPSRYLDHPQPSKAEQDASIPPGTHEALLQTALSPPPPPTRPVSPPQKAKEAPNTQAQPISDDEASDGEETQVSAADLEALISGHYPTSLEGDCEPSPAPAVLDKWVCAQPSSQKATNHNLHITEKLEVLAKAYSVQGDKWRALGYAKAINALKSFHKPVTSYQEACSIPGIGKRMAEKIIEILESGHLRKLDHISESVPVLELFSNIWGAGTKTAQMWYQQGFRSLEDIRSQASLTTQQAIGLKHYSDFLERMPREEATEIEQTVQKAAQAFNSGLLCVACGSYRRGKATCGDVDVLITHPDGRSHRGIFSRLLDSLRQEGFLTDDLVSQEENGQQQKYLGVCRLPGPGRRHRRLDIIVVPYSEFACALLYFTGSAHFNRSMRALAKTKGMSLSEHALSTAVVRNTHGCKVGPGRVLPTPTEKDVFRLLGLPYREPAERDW
In short: as §1

HCV NS3 protease = conditions: read-out: IC50, HCV NS3 protease; cited from earlier work
Xanthine oxidase = conditions: read-out: IC50, Xanthine oxidase; cited from earlier work
H^+, K^+- ATPase = conditions: cited from earlier work
[7] = biological target: mouse IMP dehydrogenase (type II) (Mus musculus, UniProt P24547); experiment: IMP dehydrogenase assay; format: biochemical; conditions: highest tested concentration 1 μM, supplemental Fig. S1B
Sequence of mouse IMP dehydrogenase (type II) (P24547 whole entry): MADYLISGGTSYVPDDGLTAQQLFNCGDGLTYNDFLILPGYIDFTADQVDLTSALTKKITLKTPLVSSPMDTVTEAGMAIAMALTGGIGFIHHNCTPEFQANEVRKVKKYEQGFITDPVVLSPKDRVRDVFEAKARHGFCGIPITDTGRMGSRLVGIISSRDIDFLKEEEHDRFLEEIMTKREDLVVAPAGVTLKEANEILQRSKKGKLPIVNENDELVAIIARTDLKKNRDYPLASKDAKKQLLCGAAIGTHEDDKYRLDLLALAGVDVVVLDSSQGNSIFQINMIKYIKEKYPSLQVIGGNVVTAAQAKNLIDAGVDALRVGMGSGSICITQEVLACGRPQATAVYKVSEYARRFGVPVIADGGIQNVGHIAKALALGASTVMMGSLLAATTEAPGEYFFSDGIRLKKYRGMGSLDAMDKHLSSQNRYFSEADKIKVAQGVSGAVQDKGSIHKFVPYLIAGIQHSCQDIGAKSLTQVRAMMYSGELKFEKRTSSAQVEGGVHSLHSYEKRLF

human pol γ = human pol γ (Homo sapiens, UniProt P54098); experiment: Pol assay, human pol γ; format: biochemical; conditions: 100 and 1,000 nM PGG, Fig. 1C; compared with B- and Y-family pols
In short: as §1

mouse pol ι = mouse pol ι (Mus musculus, UniProt Q6R3M4); experiment: Pol assay, mouse pol ι; format: biochemical
Sequence of mouse pol ι (Q6R3M4 whole entry): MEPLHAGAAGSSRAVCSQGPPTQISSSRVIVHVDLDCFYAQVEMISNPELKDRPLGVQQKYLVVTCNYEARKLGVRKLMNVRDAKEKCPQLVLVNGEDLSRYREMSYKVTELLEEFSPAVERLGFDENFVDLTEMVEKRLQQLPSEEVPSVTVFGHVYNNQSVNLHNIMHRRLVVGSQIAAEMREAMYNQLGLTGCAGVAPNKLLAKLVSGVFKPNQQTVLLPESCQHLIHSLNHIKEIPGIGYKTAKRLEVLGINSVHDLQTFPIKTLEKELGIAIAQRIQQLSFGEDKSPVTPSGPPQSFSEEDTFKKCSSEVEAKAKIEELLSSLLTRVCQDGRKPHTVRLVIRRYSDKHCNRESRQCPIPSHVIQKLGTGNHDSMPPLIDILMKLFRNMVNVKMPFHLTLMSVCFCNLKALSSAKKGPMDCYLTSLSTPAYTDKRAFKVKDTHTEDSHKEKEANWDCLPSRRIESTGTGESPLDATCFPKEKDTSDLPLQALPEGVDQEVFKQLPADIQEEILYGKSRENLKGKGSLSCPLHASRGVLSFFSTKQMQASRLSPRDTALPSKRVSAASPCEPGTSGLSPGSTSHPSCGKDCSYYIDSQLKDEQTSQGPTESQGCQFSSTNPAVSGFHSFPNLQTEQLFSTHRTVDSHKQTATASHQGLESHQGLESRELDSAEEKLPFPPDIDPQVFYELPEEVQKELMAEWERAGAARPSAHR
In short: as §1

Aminopeptidase N = conditions: read-out: IC50, Aminopeptidase N; cited from earlier work
T7 RNA polymerase = T7 RNA polymerase (Escherichia phage T7, UniProt P00573); experiment: T7 RNA polymerase assay; format: biochemical; conditions: highest tested concentration 1 μM, supplemental Fig. S1B
Taq pol = Taq pol (Thermus aquaticus, UniProt P19821); experiment: Pol assay, Taq pol; format: biochemical; conditions: supplemental Fig. S1A
In short: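 Taq polymerase used poly(dA)/oligo(dT)18 (A/T = 2/1) template-primer and dTTP substrate. Test compound in sonicated DMSO was preincubated with enzyme (0.05 unit final) in 50 mM Tris-HCl pH 7.5, 1 mM DTT, 50% glycerol and 0.1 mM EDTA at 0 °C for 10 min. The mixture was then added to standard reaction mix and incubated at 74 °C for 60 min. Activity is given as % of untreated control.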

human pol ε = human pol ε (Homo sapiens, UniProt Q07864); experiment: Pol assay, human pol ε; format: biochemical
Sequence of human pol ε (Q07864 whole entry): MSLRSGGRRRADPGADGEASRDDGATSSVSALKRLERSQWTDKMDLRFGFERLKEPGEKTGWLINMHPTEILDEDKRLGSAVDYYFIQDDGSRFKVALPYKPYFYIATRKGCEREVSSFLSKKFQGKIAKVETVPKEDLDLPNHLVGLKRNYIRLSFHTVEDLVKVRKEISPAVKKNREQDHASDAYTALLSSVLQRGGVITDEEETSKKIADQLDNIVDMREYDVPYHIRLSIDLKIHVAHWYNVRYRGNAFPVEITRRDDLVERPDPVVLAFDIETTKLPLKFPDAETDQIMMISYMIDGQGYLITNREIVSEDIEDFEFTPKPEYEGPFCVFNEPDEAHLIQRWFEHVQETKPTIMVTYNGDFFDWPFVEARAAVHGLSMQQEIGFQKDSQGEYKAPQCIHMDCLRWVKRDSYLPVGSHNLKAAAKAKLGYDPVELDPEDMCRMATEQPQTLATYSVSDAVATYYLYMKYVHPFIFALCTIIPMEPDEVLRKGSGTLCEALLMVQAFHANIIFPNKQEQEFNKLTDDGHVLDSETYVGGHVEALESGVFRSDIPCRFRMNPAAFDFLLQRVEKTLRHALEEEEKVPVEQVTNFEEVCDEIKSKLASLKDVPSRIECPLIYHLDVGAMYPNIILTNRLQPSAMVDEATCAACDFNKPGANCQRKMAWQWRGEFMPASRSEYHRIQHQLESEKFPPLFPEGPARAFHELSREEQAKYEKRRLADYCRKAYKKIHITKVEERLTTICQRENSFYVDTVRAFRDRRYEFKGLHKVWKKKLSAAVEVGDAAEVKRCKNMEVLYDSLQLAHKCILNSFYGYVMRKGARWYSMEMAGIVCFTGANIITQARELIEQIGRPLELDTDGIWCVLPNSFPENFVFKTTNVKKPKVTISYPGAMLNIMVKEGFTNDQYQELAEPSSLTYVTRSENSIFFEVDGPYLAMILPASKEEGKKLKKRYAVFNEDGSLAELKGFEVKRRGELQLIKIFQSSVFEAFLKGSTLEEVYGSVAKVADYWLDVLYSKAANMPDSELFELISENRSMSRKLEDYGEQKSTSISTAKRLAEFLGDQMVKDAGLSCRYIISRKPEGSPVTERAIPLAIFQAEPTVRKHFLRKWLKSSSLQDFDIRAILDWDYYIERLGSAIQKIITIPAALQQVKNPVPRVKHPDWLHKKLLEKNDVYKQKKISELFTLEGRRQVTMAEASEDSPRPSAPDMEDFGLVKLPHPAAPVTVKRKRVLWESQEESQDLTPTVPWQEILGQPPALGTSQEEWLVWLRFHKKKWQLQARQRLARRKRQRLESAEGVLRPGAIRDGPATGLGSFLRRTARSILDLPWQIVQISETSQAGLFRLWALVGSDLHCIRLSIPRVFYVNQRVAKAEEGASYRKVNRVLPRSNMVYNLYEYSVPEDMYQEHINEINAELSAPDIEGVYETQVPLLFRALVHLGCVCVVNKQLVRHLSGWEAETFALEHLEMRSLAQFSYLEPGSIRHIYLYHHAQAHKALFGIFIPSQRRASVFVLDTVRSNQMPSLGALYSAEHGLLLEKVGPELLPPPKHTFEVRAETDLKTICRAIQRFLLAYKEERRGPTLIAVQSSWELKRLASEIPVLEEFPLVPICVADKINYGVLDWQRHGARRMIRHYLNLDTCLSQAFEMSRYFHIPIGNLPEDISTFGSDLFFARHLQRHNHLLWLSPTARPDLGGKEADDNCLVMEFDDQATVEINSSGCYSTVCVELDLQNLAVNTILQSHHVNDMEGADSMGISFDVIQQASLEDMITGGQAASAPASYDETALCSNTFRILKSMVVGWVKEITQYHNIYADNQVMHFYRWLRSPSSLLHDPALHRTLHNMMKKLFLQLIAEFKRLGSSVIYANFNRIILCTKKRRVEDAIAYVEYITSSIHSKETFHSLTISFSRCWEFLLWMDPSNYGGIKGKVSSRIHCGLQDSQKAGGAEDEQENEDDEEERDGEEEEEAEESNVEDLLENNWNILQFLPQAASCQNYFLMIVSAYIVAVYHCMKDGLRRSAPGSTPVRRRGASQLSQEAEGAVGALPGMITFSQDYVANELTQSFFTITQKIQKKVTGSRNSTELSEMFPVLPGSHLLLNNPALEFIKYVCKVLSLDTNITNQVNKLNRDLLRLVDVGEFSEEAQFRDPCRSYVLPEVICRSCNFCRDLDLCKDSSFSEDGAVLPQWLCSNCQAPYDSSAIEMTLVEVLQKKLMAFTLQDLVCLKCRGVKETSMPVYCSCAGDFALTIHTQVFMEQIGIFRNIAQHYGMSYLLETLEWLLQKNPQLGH
In short: as §1

human topoisomerase II = human topoisomerase II (Homo sapiens, UniProt P11388); experiment: DNA topoisomerase II assay; format: biochemical; conditions: highest tested concentration 1 μM, supplemental Fig. S1B
In short: as §2

Q: Which “effect on pol λ activity” value [1] does the source give for `O=C(OC[C@H]1O[C@@H](OC(=O)c2cc(O)c(O)c(O)c2)[C@H](OC(=O)c2cc(O)c(O)c(O)c2)[C@@H](OC(=O)c2cc(O)c(O)c(O)c2)[C@@H]1OC(=O)c1cc(O)c(O)c(O)c1)c1cc(O)c(O)c(O)c1` [PGG, 1,2,3,4,6-penta-O-galloyl-β-D-glucose] here?
A: Its value is “not affected; also recorded: not sensitive”.

Q: What about the “in vivo growth of DU145 xenografts” value ([2]; daily intra-peritoneal injection 20 mg/kg body weight, nude mice) of the same compound?
A: Its value is “suppresses”.

Q: What about the “effect on body weight” value ([2]; mouse, in vivo) of the same compound?
A: Its value is “without evident adverse effect”.

Q: What about the IC50 [3] of the same compound?
A: The IC50 was 73.1 µM.

Q: And the “effect on melting temperature (Tm) / thermal transition of dsDNA” value [4]?
A: Its value is “no effect”.

Q: What about the “effect on HIV-1 reverse transcriptase activity” value [5] of the same compound?
A: Its value is “did not suppress”.

Q: And the “effect on calf primase of pol α activity” value (calf primase of pol α)?
A: Its value is “did not suppress”.

Q: And the “effect on human telomerase activity” value (human telomerase)?
A: The value was “did not suppress”.

Q: What about the “Mode of Inhibition, Beta-secretase” value (Beta-secretase) of the same compound?
A: The value was “Non-competitive for Rh-EVNLDAEFK-Quencher”.

Q: What about the IC50 (Beta-secretase; read-out: IC50, Beta-secretase) of the same compound?
A: The IC50 was 3.76 µM.

Q: And the Ki (Beta-secretase; read-out: Ki, Beta-secretase)?
A: Its Ki is 5.13 µM.

Q: What about the “effect on human topoisomerase I activity” value (human topoisomerase I) of the same compound?
A: Its value is “did not suppress”.

Q: And the “effect on Klenow fragment of E. coli pol I activity” value [6]?
A: The value was “not influenced”.

Q: And the “effect on T4 polynucleotide kinase activity” value (T4 polynucleotide kinase)?
A: The value was “did not suppress”.

Q: What about the “inhibition of del-1 pol λ activity” value (del-1 pol λ (133–575)) of the same compound?
A: The value was “dose-dependently inhibited”.

Q: What about the IC50 (HCV NS3 protease) of the same compound?
A: The IC50 was 1.6 µM.

Q: And the IC50 (Xanthine oxidase)?
A: The IC50 was 3.2 µM.

Q: What about the “Mode of Inhibition, H^+, K^+- ATPase” value (H^+, K^+- ATPase) of the same compound?
A: The value was “Non-competitive for K^+”.

Q: And the IC50 (H^+, K^+- ATPase; read-out: IC50, H^+, K^+- ATPase)?
A: Its IC50 is 0.166 µM.

Q: And the “effect on mouse IMP dehydrogenase (type II) activity” value [7]?
A: Its value is “did not suppress”.

Q: What about the “inhibitory activity on pol γ (family A)” value (human pol γ) of the same compound?
A: The value was “lower”.

Q: And the IC50 (mouse pol ι)?
A: The IC50 was 0.03 to 0.045 µM.

Q: And the “effect on pol ι activity” value (mouse pol ι; 100 and 1,000 nM PGG, Fig. 1C)?
A: Its value is “significantly inhibit”.

Q: And the IC50 (Aminopeptidase N)?
A: Its IC50 is 6.5 µM.

Q: And the “effect on T7 RNA polymerase activity” value (T7 RNA polymerase)?
A: The value was “did not suppress”.

Q: And the “effect on Taq pol activity” value (Taq pol)?
A: The value was “not influenced”.

Q: What about the “effect on pol ε activity” value (human pol ε; 100 and 1,000 nM PGG, Fig. 1C) of the same compound?
A: The value was “significantly inhibit”.

Q: What about the IC50 (human pol ε; IC50, pol ε, range stated for replicative pols (α, δ and ε) together) of the same compound?
A: Its IC50 is < 0.1 µM and 0.013 to 0.066 µM.

Q: And the “effect on human topoisomerase II activity” value (human topoisomerase II)?
A: The value was “did not suppress”.
